{
  "source": "PubChem BioAssay AID488914",
  "about": "(Broad Institute, 2010)",
  "note": "Records with an inconclusive call do not appear. The source made the active and inactive calls.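 How the source made its calls: active means compounds raising caspase signal whose fitted half-maximal concentration lies at or below their highest valid tested dose; inconclusive means flat curve at 30 to 70% activity, or unreliable fit; inactive means the rest.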",
  "data": [
    {"test_system": "not listed separately", "experiment": "caspase activation in TSA-primed MEWO cells, dose response, A1 (Bcl2-A1) inhibitor project, cell-based, Trichostatin A priming, dry powder (AID 488914)", "conditions": "MEWO cells TSA-primed, caspase-Glo luminescence, 3 h; at 135 µM (top of the series)", "outline": "(§1)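 Assay system: human MEWO cells with A1 expression, Trichostatin A primed; Amount: 2500 MEWO cells seeded per well; Medium: RPMI-1640 plus 10% FBS; Measured by: Caspase-Glo luminescence, reagent diluted 1:1 in 50 mM HEPES; Read-out: caspase activity from luminescence signal.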", "values": [
      {"smiles": "Nc1nc(F)nc2c1ncn2[C@@H]1O[C@H](CO)[C@@H](O)[C@H]1O", "caspase activation": "-2.16% (inactive)"},
      {"smiles": "Cc1cccc(CS(=O)(=O)c2ncc(Cl)c(C(=O)Nc3nnc(C(C)C)s3)n2)c1", "caspase activation": "-9.05% (inactive)"},
      {"smiles": "COc1cc(/C=C(/C#N)c2nc3ccccc3[nH]2)ccc1OCC(=O)Nc1ccccc1C(C)C", "caspase activation": "2.25% (inactive)"},
      {"smiles": "Cc1ccc(CS(=O)(=O)c2ncc(Cl)c(C(=O)Nc3nnc(C(C)C)s3)n2)cc1", "caspase activation": "-9.39% (inactive)"},
      {"smiles": "Cn1c(=NC(=O)CCl)sc2ccccc21", "caspase activation": "-6.3% (inactive)"},
      {"smiles": "CCSc1nnc(NC(=O)c2nc(S(=O)(=O)Cc3ccc(F)cc3)ncc2Cl)s1", "caspase activation": "-10.5% (inactive)"},
      {"smiles": "O=C(CCl)N=c1sccn1Cc1ccccc1Cl", "caspase activation": "3.57% (inactive)"},
      {"smiles": "CCc1nnc(NC(=O)c2nc(S(=O)(=O)Cc3ccccc3)ncc2Cl)s1", "caspase activation": "-6.87% (inactive)"},
      {"smiles": "C=C1[C@@H](C)[C@H]2[C@H](Cc3ccccc3)NC(=O)[C@]23[C@H](OC(C)=O)/C=C/[C@](C)(O)C(=O)[C@@H](C)C/C=C/[C@H]3[C@@H]1O", "caspase activation": "5.7% (inactive)"}
    ]},
    {"test_system": "MEWO cells TSA-primed, caspase-Glo luminescence, 3 h", "experiment": "caspase activation in TSA-primed MEWO cells, dose response, A1 (Bcl2-A1) inhibitor project, cell-based, Trichostatin A priming, dry powder (AID 488914)", "conditions": "not given", "outline": "as §1", "values": [
      {"smiles": "Cc1cc(C(=O)CCl)c(C)n1CCc1ccc(Cl)cc1", "AC50": "77.8 µM"},
      {"smiles": "COc1cccc(C(=O)C(C#N)=C(SC)SC)c1", "AC50": "0.92 µM"},
      {"smiles": "Cc1ccc(Sc2c([N+](=O)[O-])c(=O)n(C)c3ccccc23)cc1", "AC50": "16.8 µM"},
      {"smiles": "COc1ccc(N(C(=O)CCl)C(C(=O)NCCc2ccccc2)c2cccs2)cc1Cl", "note": "(stereo not given)", "AC50": "10.6 µM"},
      {"smiles": "CCOC(=O)CSC1=N/C(=C/c2ccc(-n3cncn3)cc2)C(=O)N1C(C)=O", "AC50": "4.12 µM"},
      {"smiles": "C=C1[C@@H](C)[C@H]2[C@H](Cc3ccccc3)NC(=O)[C@]23OC(=O)/C=C\\[C@H](O)CCC[C@@H](C)C/C=C/[C@H]3[C@@H]1O", "AC50": "2.29 µM"},
      {"smiles": "CC(C)(C)n1nc(-c2ccc(Cl)cc2)c2c(N)ncnc21", "AC50": "> 135 µM (inactive)"},
      {"smiles": "O=C(Oc1cccc(/C=N/Nc2nc(Nc3ccccc3)nc(N3CCOCC3)n2)c1)c1ccco1", "AC50": "6.87 µM"},
      {"smiles": "C/C1=C/C(=O)O[C@@H]2C[C@@H](CC[C@H](C)/C=C\\CC1)O[C@@](O)(C1CSC(=O)N1)C2", "note": "(stereo not given in full)", "AC50": "0.632 µM"},
      {"smiles": "Cc1c(CCOC(=O)c2ccc(N3CCOCC3)c([N+](=O)[O-])c2)sc[n+]1CC#N", "AC50": "13.1 µM"},
      {"smiles": "CC(=O)N[C@H]1[C@H](O[C@H]2CC[C@@]3(C)C(CC[C@]4(C)C3CC=C3[C@@H]5CC(C)(C)CC[C@]5(C(=O)OC5OCC(O)C(O)C5O)C(O)C[C@]34C)C2(C)C)O[C@H](COC2OCC(O)C(OC3OCC(O)C(O)C3O)C2O)[C@@H](O[C@@H]2O[C@@H](C)[C@H](O)[C@@H](O)[C@H]2O[C@@H]2O[C@@H](C)[C@H](O)[C@@H](O)[C@H]2O)[C@@H]1O", "note": "(stereo not given in full)", "AC50": "6.81 µM"}
    ]}
  ]
}
